Assay results reported in ChEMBL document CHEMBL1127787, “1,2,3-Triazole-[2',5'-bis-O-(tert-butyldimethylsilyl)-beta-D- ribofuranosyl]-3'-spiro-5"-(4"-amino-1",2"-oxathiole 2",2"-dioxide) (TSAO) analogues: synthesis and anti-HIV-1 activity” (J Med Chem, 1994).

What was measured:
MT4 [1] = test: Tested for the inhibitory activity of HIV-2 infected MT-4 cells; assay type: functional, cell-based; settings: Homo sapiens
Summary of the method: (§1)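 MT-4 cells (5 × 10^5/mL) grown in RPMI-1640 with 10% FCS, 2 mM L-glutamine and 0.075% NaHCO3. Infected with HIV-1 or HIV-2 at 100 CCID50/mL and mixed with compound dilutions (100 to 0.006 µg/mL). After 5 days viable cells were counted by trypan blue staining. EC50 is the concentration that reduces viable-cell loss in infected cultures by 50%.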

CCRF-CEM [2] = test: Tested for the inhibitory activity of virus induced giant cell formation in HIV-1 infected CEM cells; assay type: functional, cell-based; settings: Homo sapiens
MT4 [3] = test: Tested for the ratio between CC50 (MT-4) to EC50 (MT-4); assay type: functional, Homo sapiens
MT4 [4] = test: Tested for the inhibitory activity of HIV-1 infected MT-4 cells; assay type: functional, cell-based; settings: Homo sapiens; summary of the method: as §1
CCRF-CEM [5] = test: Tested for the inhibitory activity of virus induced giant cell formation in HIV-2 infected CEM cells; assay type: functional, cell-based; settings: Homo sapiens
MT4 [6] = test: Tested for the cytotoxic concentration required to reduce the number of viable mock infected MT-4 cells; assay type: functional; settings: Homo sapiens
Summary of the method: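 Mock-infected MT-4 cells (5 × 10^5/mL) in RPMI-1640 with 10% FCS were exposed to compound dilutions (100 to 0.006 µg/mL). Viable cells were counted by trypan blue at day 5; about 150-200 cells were counted in controls. CC50 is the concentration that reduces viable cell number by 50%.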

SMILES | EC50 (MT4 [1]) [µM] | EC50 (CCRF-CEM [2]) [nM] | Ratio (MT4 [3]) | EC50 (MT4 [4]) [nM] | EC50 (CCRF-CEM [5]) [µM] | CC50 (MT4 [6]) [µM]
CC(C)(C)[Si](C)(C)OC[C@H]1O[C@@H](n2cc(C(N)=O)nn2)[C@H](O[Si](C)(C)C(C)(C)C)[C@]12OS(=O)(=O)C=C2N | > 7 | 900 | 12.5 | 1200 | > 7 | 15
CCCCc1cnnn1[C@@H]1O[C@H](CO[Si](C)(C)C(C)(C)C)[C@@]2(OS(=O)(=O)C=C2N)[C@H]1O[Si](C)(C)C(C)(C)C | > 170 | 1500 | >=115 | 1580 | > 35 | ≥ 170
COCc1cn([C@@H]2O[C@H](CO[Si](C)(C)C(C)(C)C)[C@@]3(OS(=O)(=O)C=C3N)[C@H]2O[Si](C)(C)C(C)(C)C)nn1 | > 35 | 2300 | 2.44 | 27000 | > 70 | 73
Cc1cn([C@H]2C[C@H](N=[N+]=[N-])[C@@H](CO)O2)c(=O)[nH]c1=O [ZIDOVUDINE] |  |  | 3000 |  |  | 6
CN(C)C(=O)c1cn([C@@H]2O[C@H](CO[Si](C)(C)C(C)(C)C)[C@@]3(OS(=O)(=O)C=C3N)[C@H]2O[Si](C)(C)C(C)(C)C)nn1 | > 7 | 1200 | 28.1 | 420 | > 7 | 12
CCCc1cnnn1[C@@H]1O[C@H](CO[Si](C)(C)C(C)(C)C)[C@@]2(OS(=O)(=O)C=C2N)[C@H]1O[Si](C)(C)C(C)(C)C | > 350 | 3900 | >56 | 3130 | > 35 | > 175
Cc1cn([C@@H]2O[C@H](CO[Si](C)(C)C(C)(C)C)C3(OS(=O)(=O)C=C3N)[C@H]2O[Si](C)(C)C(C)(C)C)c(=O)[nH]c1=O (stereo partly drawn) | > 20 | 60 |  |  | > 20 | 14
CCOC(=O)c1nnn([C@@H]2O[C@H](CO[Si](C)(C)C(C)(C)C)[C@@]3(OS(=O)(=O)C=C3N)[C@H]2O[Si](C)(C)C(C)(C)C)c1C(=O)OCC | > 30 | 1600 | 14.5 | 3800 | > 60 | 55
CC(C)(C)[Si](C)(C)OC[C@H]1O[C@@H](n2nncc2C(N)=O)[C@H](O[Si](C)(C)C(C)(C)C)[C@]12OS(=O)(=O)C=C2N | > 7 | 140 | 28.1 | 520 | > 7 | 15
CCOC(=O)c1cnnn1[C@@H]1O[C@H](CO[Si](C)(C)C(C)(C)C)[C@@]2(OS(=O)(=O)C=C2N)[C@H]1O[Si](C)(C)C(C)(C)C | > 165 | 1300 | >51 | 3200 | > 165 | > 165
CNC(=O)c1cnnn1[C@@H]1O[C@H](CO[Si](C)(C)C(C)(C)C)[C@@]2(OS(=O)(=O)C=C2N)[C@H]1O[Si](C)(C)C(C)(C)C | > 7 | 80 | 171 | 160 | > 7 | 27
CC(C)(C)[Si](C)(C)OC[C@H]1O[C@@H](n2cc(CBr)nn2)[C@H](O[Si](C)(C)C(C)(C)C)[C@]12OS(=O)(=O)C=C2N | > 6.5 | > 1300 | <2.1 | ≥ 6500 | > 1.3 | 14
CCOC(OCC)c1cnnn1[C@@H]1O[C@H](CO[Si](C)(C)C(C)(C)C)[C@@]2(OS(=O)(=O)C=C2N)[C@H]1O[Si](C)(C)C(C)(C)C | > 40 | > 150000 | ><1 | > 40000 | > 150 | > 150
CCCCc1cn([C@@H]2O[C@H](CO[Si](C)(C)C(C)(C)C)[C@@]3(OS(=O)(=O)C=C3N)[C@H]2O[Si](C)(C)C(C)(C)C)nn1 | > 170 | 1500 | 41 | 2600 | > 7 | 107
